In ChEMBL document CHEMBL5724801, “EUbOPEN Chemogenomics Library - Multiplex” (2024):
Where “and” joins values, the source holds several entries; their conditions need not be identical. Equal entries are not always repeated.

Columns and labels:
[1] = test system: HEK-293T; assay: Multiplex assay against HEK293T; type: toxicity, cell-based; conditions: human
Outline: (§1)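 On a CQ1 microscope at 37°C and 5% CO2, live cells were imaged after compound addition. They had been stained at seeding with Hoechst33342, BioTracker Green Microtubule Cytoskeleton Dye, MitoTracker Red and Annexin V Alexa Fluor 680. CellPathfinder machine-learning gating assigned cells to Hoechst high-intensity objects or normal cells, normal cells to healthy, pyknosed or fragmented nuclei, and pyknosed cells to mitotic or apoptotic. Tubulin, mitochondrial-mass and membrane-permeability phenotypes are per cents of healthy-nucleus cells.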

[2] = test system: U2OS; assay: Multiplex assay against U2OS; type: toxicity, cell-based; conditions: human; outline: as §1
[3] = 12 h, 1 µM, compound concentration 1 uM
[4] = 12 h, 10 µM, compound concentration 10 uM
[5] = 24 h, 1 µM, compound concentration 1 uM
[6] = 24 h, 10 µM, compound concentration 10 uM
[7] = 48 h, 1 µM, compound concentration 1 uM
[8] = 48 h, 10 µM, compound concentration 10 uM

## CCN1CCN(Cc2ccc(Nc3ncc(F)c(-c4cc(F)c5nc(C)n(C(C)C)c5c4)n3)nc2)CC1.CS(=O)(=O)O
[1]; [3]
  Population Fragmented Nuclei (%): 2.72% and 5.37%
  Population Healthy Nuclei (%): 46.26% and 18.79%
  Population Hoechst High Intensity Objects (%): 1.01% and 0%
  Population Membrane Permeable-Phenotype (%): 0.74% and 0%
  Population Mitotic Cells (%): 90.67% and 79.65%
  Population Normal (%): 98.99% and 100%
  Population Pyknosed Nuclei (%): 51.02% and 75.84%
  Population Tubulin-Different-Phenotype (%): 23.53% and 64.29%
  Total Cell Count: 297 and 149
[1]; [4]
  Population Fragmented Nuclei (%): 1.2% and 2.36%
  Population Hoechst High Intensity Objects (%): 0.4% and 0%
  Population Membrane Permeable-Phenotype (%): 0%
  Population Mitochondria Different-Phenotype (%): 53.85% and 28.57%
  Population Mitotic Cells (%): 88.21% and 74.36%
  Population Normal (%): 99.6% and 100%
  Population Pyknosed Nuclei (%): 78% and 92.13%
  Population Tubulin-Different-Phenotype (%): 84.62% and 28.57%
  Total Cell Count: 251 and 127
[1]; [5]
  Population Fragmented Nuclei (%): 1.38% and 4.83%
  Population Healthy Nuclei (%): 71.43% and 24.14%
  Population Hoechst High Intensity Objects (%): 0.23% and 0%
  Population Membrane Permeable-Phenotype (%): 2.9% and 2.86%
  Population Mitochondria Different-Phenotype (%): 26.13% and 22.86%
  Population Mitotic Cells (%): 82.2% and 83.5%
  Population Normal (%): 99.77% and 100%
  Population Pyknosed Nuclei (%): 27.19% and 71.03%
  Population Tubulin-Different-Phenotype (%): 47.42% and 25.71%
  Total Cell Count: 435 and 145
[1]; [6]
  Population Fragmented Nuclei (%): 0.69% and 4.07%
  Population Healthy Nuclei (%): 25.86% and 10.57%
  Population Hoechst High Intensity Objects (%): 0%
  Population Membrane Permeable-Phenotype (%): 0% and 23.08%
  Population Mitochondria Different-Phenotype (%): 52% and 38.46%
  Population Mitotic Cells (%): 64.32% and 55.24%
  Population Normal (%): 100%
  Population Pyknosed Nuclei (%): 73.45% and 85.37%
  Population Tubulin-Different-Phenotype (%): 93.33% and 53.85%
  Total Cell Count: 290 and 123
[1]; [7]
  Population Fragmented Nuclei (%): 2.67% and 1.8%
  Population Healthy Nuclei (%): 85.01% and 53.89%
  Population Hoechst High Intensity Objects (%): 0.13% and 0%
  Population Membrane Permeable-Phenotype (%): 9.27% and 2.22%
  Population Mitochondria Different-Phenotype (%): 37.67% and 48.89%
  Population Mitotic Cells (%): 82.47% and 79.73%
  Population Normal (%): 99.87% and 100%
[1]; [8]
  Population Fragmented Nuclei (%): 3.24% and 4.8%
  Population Healthy Nuclei (%): 28.78% and 13.6%
  Population Hoechst High Intensity Objects (%): 0% and 0.79%
  Population Membrane Permeable-Phenotype (%): 1.25% and 0%
  Population Mitochondria Different-Phenotype (%): 96.25% and 58.82%
  Population Mitotic Cells (%): 30.16% and 40.2%
  Population Normal (%): 100% and 99.21%
  Population Pyknosed Nuclei (%): 67.99% and 81.6%
  Population Tubulin-Different-Phenotype (%): 85% and 58.82%
  Total Cell Count: 278 and 126
[2]; [3]
  Population Apoptotic (%): 40% and 33.33%
  Population Fragmented Nuclei (%): 3.09% and 3.21%
  Population Healthy Nuclei (%): 86.11% and 81.41%
  Population Hoechst High Intensity Objects (%): 0% and 0.64%
  Population Membrane Permeable-Phenotype (%): 3.23% and 10.24%
  Population Mitotic Cells (%): 60% and 66.67%
  Population Normal (%): 100% and 99.36%
  Population Pyknosed Nuclei (%): 10.8% and 15.38%
  Population Tubulin-Different-Phenotype (%): 6.09% and 6.3%
  Total Cell Count: 324 and 157
[2]; [4]
  Population Apoptotic (%): 43.96% and 38.67%
  Population Fragmented Nuclei (%): 4.12% and 4.26%
  Population Healthy Nuclei (%): 70.88% and 42.55%
  Population Hoechst High Intensity Objects (%): 0%
  Population Membrane Permeable-Phenotype (%): 56.98% and 48.33%
  Population Mitotic Cells (%): 56.04% and 61.33%
  Population Normal (%): 100%
  Population Pyknosed Nuclei (%): 25% and 53.19%
  Population Tubulin-Different-Phenotype (%): 92.64% and 93.33%
  Total Cell Count: 364 and 141
[2]; [5]
  Population Apoptotic (%): 36.67% and 46.88%
  Population Fragmented Nuclei (%): 2.68% and 4.65%
  Population Healthy Nuclei (%): 82.68% and 76.74%
  Population Hoechst High Intensity Objects (%): 0%
  Population Membrane Permeable-Phenotype (%): 3.54% and 6.06%
  Population Mitotic Cells (%): 63.33% and 53.12%
  Population Normal (%): 100%
  Population Pyknosed Nuclei (%): 14.63% and 18.6%
  Population Tubulin-Different-Phenotype (%): 7.67% and 9.85%
  Total Cell Count: 410 and 172
[2]; [6]
  Population Apoptotic (%): 48.89% and 41.41%
